Measured values as given in publication PMC2094211 (Biochimica et Biophysica Acta. Molecular Basis of Disease, 2007).
Substitutions are numbered along the chain they refer to. Square brackets hold non-standard residues; d marks the D form. Ends that are not written are not given here. * marks the point of attachment. Nle = CCCC[C@H](N)C(=O)O; For = O=C*

Experiments:
FPR R190/K192 [1] = biological target: T1, FPR R190/K192 (Homo sapiens, UniProt P21462, N192K); experiment: FACScan analysis of ligand binding
T1 sequence (P21462 1-350 N192K): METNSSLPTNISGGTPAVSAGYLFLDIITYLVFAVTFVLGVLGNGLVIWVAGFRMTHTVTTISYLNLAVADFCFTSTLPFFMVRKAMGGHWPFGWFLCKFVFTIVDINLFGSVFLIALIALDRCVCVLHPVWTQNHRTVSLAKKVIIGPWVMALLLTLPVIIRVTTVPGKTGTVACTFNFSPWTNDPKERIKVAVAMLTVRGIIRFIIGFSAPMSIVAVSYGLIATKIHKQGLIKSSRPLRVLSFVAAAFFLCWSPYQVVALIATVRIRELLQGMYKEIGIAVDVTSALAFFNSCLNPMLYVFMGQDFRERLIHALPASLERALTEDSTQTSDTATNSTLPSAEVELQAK

FPR R190/N192 [2] = biological target: T2, FPR R190/N192 (Homo sapiens, UniProt P21462); experiment: FACScan analysis of ligand binding
T2 sequence (P21462 1-350): T1 sequence (P21462 1-350 N192K) with K192N

FPR W190/N192 [3] = biological target: T3, FPR W190/N192 (Homo sapiens, UniProt P21462, R190W); experiment: FACScan analysis of ligand binding
T3 sequence (P21462 1-350 R190W): T1 sequence (P21462 1-350 N192K) with R190W, K192N

FPR R190/K192 [4] = biological target: T1, FPR R190/K192; experiment: Downregulation of surface FPR in CHO S cells; format: cell-based
Procedure, shortened: (§1)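 CHO S cells expressing the FPR variant were exposed to test compound (0.4% DMSO) in CHO-S-SFMII for 1 h at 37 °C. They were washed twice with cold phosphate buffer, then labeled 1 h at 4 °C with 50 nM formyl-Nle-Leu-Phe-Nle-Tyr-Lys-FITC in pH 7.4 buffer with Mg++, Ca++ and 5% FBS. Mean fluorescence was measured by FACScan, minus non-expressing cells.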

FPR R190/N192 [5] = biological target: T2, FPR R190/N192; experiment: Downregulation of surface FPR in CHO S cells; format: cell-based
Procedure, shortened: as §1

FPR W190/N192 [6] = biological target: T3, FPR W190/N192; experiment: Downregulation of surface FPR in CHO S cells; format: cell-based
Procedure, shortened: as §1

FPR R190/N192 [7] = biological target: T4, FPR R190/N192 (Homo sapiens, UniProt P21462); experiment: FACS competition with formyl-Nle-Leu-Phe-Nle-Tyr-Lys-FITC
T4 chain: T1 sequence (P21462 1-350 N192K) with K192N

FPR W190/N192 [8] = biological target: T5, FPR W190/N192 (Homo sapiens, UniProt P21462); experiment: as above
T5 chain: T1 sequence (P21462 1-350 N192K) with R190W, K192N

## Ac-WEDAVGWI-NH2
FPR R190/K192 [1]; fold weaker
  Binding relative to WEDWVGWI, R190/K192: more than 10 fold
FPR R190/N192 [2]; fold weaker
  Binding relative to WEDWVGWI, R190/N192: more than 10 fold
FPR W190/N192 [3]; fold weaker
  Binding relative to WEDWVGWI, W190/N192: more than 10 fold

## Ac-WEDWVGWI-NH2
FPR R190/K192 [4]; 25 μM peptide, data not shown
  Inhibition of the downregulation with 300 nM formyl-Nle-Leu-Phe, R190/K192: ~50%
FPR R190/K192 [1]; Ki for binding of peptides to R190/K192 FPR, ± SEM, vs 0.38 nM formyl-Nle-Leu-Phe-Nle-Tyr-Lys-FITC, 4 °C, 60 min
  Ki: 1300 ± 300 nM
FPR R190/N192 [5]; 25 μM peptide, data not shown
  Inhibition of the downregulation with 300 nM formyl-Nle-Leu-Phe, R190/N192: ~50%
FPR W190/N192 [6]; 25 μM peptide, data not shown
  Inhibition of the downregulation with 300 nM formyl-Nle-Leu-Phe, W190/N192: ~50%
FPR R190/N192 [2]; Ki for binding of peptides to R190/N192 FPR, ± SEM, vs 0.38 nM formyl-Nle-Leu-Phe-Nle-Tyr-Lys-FITC, 4 °C, 60 min
  Ki: 1300 ± 200 nM
FPR W190/N192 [3]
  Ki: 2600 ± 400 nM

## formyl-NleNleWED
FPR R190/K192 [4]; concentrations up to 50 μM
  Downregulation of surface receptor, R190/K192: very little downregulation
FPR R190/N192 [5]; concentrations up to 50 μM
  Downregulation of surface receptor, R190/N192: very little downregulation
FPR W190/N192 [6]; concentrations up to 50 μM
  Downregulation of surface receptor, W190/N192: very little downregulation

## For-[Nle][Nle]WEDWVGWI [formyl-NleNleWEDWVGWI, listing 1 of 2 here]
FPR R190/N192 [7]
  Ki: 480 nM

## For-[Nle][Nle]WEDWVGWI [formyl-NleNleWEDWVGWI, listing 2 of 2 here]
FPR W190/N192 [8]
  Ki: 1000 nM

## Ac-WEDWVGWI-NH2 [WEDWVGWI (FIV GP-36 peptide)]
FPR R190/N192 [7]
  Ki: 1300 nM
